Data reported in paper PMC6071920 (MedChemComm, 2016).
Where “and” joins values, the source holds several entries; their conditions need not be identical. Equal values may be shown once. Read-outs that look alike come from different tables or passages of the source.

Assays:
[1] = molecular target: TSPO; details: read-out: Ki for the TSPO; cited from earlier work
[2] = system: TSPO A147T; type: binding, human; details: fold discrimination (loss of affinity at TSPO A147T versus TSPO WT)
[3] = molecular target: TSPO A147T (Homo sapiens, UniProt P30536); type: binding
[4] = molecular target: TSPO WT (Homo sapiens, UniProt P30536, T147A); type: binding; details: 3b versus 3a; 4b versus 4a
[5] = system: TSPO WT over-expressing 293T cells; test: Proliferation; type: cell-based, human; details: 48 h, BrdU ELISA
In short: (§1)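 Clonally selected 293T cells, lentivirally transduced with human TSPO WT or A147T, puromycin-selected, grown in DMEM with 10% FBS, 100 U ml−1 penicillin/streptomycin and 2 mM glutamine. BrdU labelled at 37 °C for 4 h, then detected by BrdU ELISA. Stopped with 1 M sulfuric acid and read at 450 nm. Normalised to vehicle controls; one-way ANOVA with Dunnett's test.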

[6] = system: TSPO A147T over-expressing 293T cells; test: Proliferation; type: cell-based, human; details: 48 h, BrdU ELISA
In short: as §1

[7] = system: TSPO; details: cited from earlier work; for Fold reduction of affinity in LABs compared to HABs: brain tissue or lymphocytes
[8] = cited from earlier work
[9] = molecular target: rat TSPO; details: read-out: Affinity commonly reported at the rat TSPO; cited from earlier work

Sequence of TSPO A147T (Homo sapiens, UniProt P30536) (P30536 whole entry, stated change not applied): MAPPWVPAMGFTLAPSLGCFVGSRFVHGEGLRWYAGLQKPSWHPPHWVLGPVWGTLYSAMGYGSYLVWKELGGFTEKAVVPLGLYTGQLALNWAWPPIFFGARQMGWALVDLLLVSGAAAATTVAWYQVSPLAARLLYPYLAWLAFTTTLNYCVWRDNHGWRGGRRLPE
Sequence of TSPO WT (P30536 whole entry T147A): as the sequence (P30536 whole entry, stated change not applied) above, with T147A counted along it

## NC(=O)c1nc(-c2ccccc2)c2ccccc2n1 [4-phenyl quinazoline-2-carboxamide]
[1]
  Ki: 0.5 nM

## CCN(CC)C(=O)Cn1c2ccccc2c2ccccc21 [Compound 3a, 2-(9H-Carbazol-9-yl)-N,N-diethylacetamide]
[2]
  TSPO A147T Ki/TSPO WT Ki: 6

## CCN(Cc1ccccc1)C(=O)Cn1c2ccccc2c2ccccc21 [Compound 3b, N-Benzyl-2-(9H-carbazol-9-yl)-N-ethylacetamide]
[3]; 3b versus 3a
  Fold reduction in TSPO A147T affinity compared to 3a: 2.6 ×
[4]
  Fold lower affinity at TSPO WT than the N,N-diethylamide analogue: 3 ×
[5]
  Effect on proliferation at 100 μM, TSPO WT cells: did not significantly affect proliferation
[6]
  Effect on proliferation at 100 μM, TSPO A147T cells: did not significantly affect proliferation

## CCN(CC)C(=O)Cn1c2ccccc2c2cc(Br)ccc21 [Compound 4a, 2-(3-Bromo-9H-carbazole-9-yl)-N,N-diethylacetamide]
[2]
  TSPO A147T Ki/TSPO WT Ki: 5

## CCN(CC)C(=O)Cn1c2ccccc2c2cc(-c3ccccc3)ccc21 [Compound 5a, N,N-Diethyl-2-(3-phenyl-9H-carbazole-9-yl)acetamide]
[2]
  TSPO A147T Ki/TSPO WT Ki: 5- to 6

## CCN(CC)C(=O)Cn1c2ccccc2c2cc(-c3ccc(OC)cc3)ccc21 [Compound 5c, N,N-Diethyl-2-(3-(4-methoxyphenyl)-9H-carbazole-9-yl)acetamide]
[3]; 4b versus 4a, 5c versus 3a
  Fold improved (higher) affinity at TSPO A147T than the comparator analogue: 2 ×

## CCN(CC)C(=O)Cc1c(-c2ccc(OC)cc2)nn2c(C)cc(C)nc12 [DPA-713]
[5]
  Effect on proliferation at 100 μM, TSPO WT cells: did not significantly affect proliferation
[6]
  Effect on proliferation at 100 μM, TSPO A147T cells: did not significantly affect proliferation

## COc1ccccc1CN(C(C)=O)c1cnccc1Oc1ccccc1 [PBR-28]
[7]
  Fold reduction of affinity in LABs compared to HABs: 55 fold

## CCC(C)N(C)C(=O)c1cc2ccccc2c(-c2ccccc2Cl)n1 (centres unmarked) [PK 11195]
[8]
  In vivo bioavailability: poor in vivo bioavailability
[9]
  Ki: 0.7 to 18 nM

## CCN(Cc1ccccc1)C(=O)Cn1c(=O)n(C)c2cnc(-c3ccccc3)nc21 [XBD-173]
[2]
  TSPO A147T Ki/TSPO WT Ki: 5 and 5- to 6
[7]
  Fold reduction of affinity in LABs compared to HABs: 13 fold
[7]; read-out: Affinity at LABs, LAB brain tissue
  Ki: 30.3 nM
